Drawing on ChEMBL document CHEMBL1137705, “Study of 5-nitroindazoles' anti-Trypanosoma cruzi mode of action: electrochemical behaviour and ESR spectroscopic studies” (Eur J Med Chem, 2009), this text covers inhibition of growth, Activity and IC50 for 17 molecules.

Molecules are shown by their SMILES. The source made the active and inactive calls. The rule behind the calls is not given here.

Test [1] concerns Trypanosoma cruzi. The experiment in a line: Growth inhibition of Trypanosoma cruzi CL-Brener clone epimastigotes […] at 25 uM measured on […] by Brener method. The class given is functional. Conditions: 120 h, read-out: GI. The method, boiled down: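 Axenic epimastigote culture (CL Brener) ran at 28 °C in BHI-tryptose with 5% FBS. Start density was 1 × 10⁶ cells/mL, with drug added from a DMSO stock (final ≤0.4%). %GI = {1 − [(Ap − A0p)/(Ac − A0c)]} × 100, using A600 at day 5 and day 0, drug versus drug-free control. Means of three experiments.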

The test system of test [2] is Trypanosoma cruzi. Put plainly: Antitrypanosomal activity against Trypanosoma cruzi SN3 trypomastigotes infected in african green monkey Vero cells assessed as parasite viability at 16.4 uM after 24 hrs by MTT assay. The class given is functional. (In general: Tetrazolium assays rely on reduction of a dye to a coloured formazan, in cell work by metabolically active cells.)

The subject of test [3] is Trypanosoma cruzi. Put plainly: Antitrypanosomal activity against Trypanosoma cruzi SN3 trypomastigotes infected in african green monkey Vero cells assessed as parasite viability at 11 uM after 24 hrs by MTT assay. The class given is functional. The method, boiled down:
(§1)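 Vero cells were infected with SN-3 metacyclic trypomastigotes, then reinfected at 1 × 10⁶ parasites per 25 cm². Harvested trypomastigotes (1 × 10⁷) were incubated in FBS-RPMI at 37 °C for 24 h with or without compound. MTT was added to an aliquot at 0.5 mg/mL final, 28 °C for 4 h. SDS–HCl solubilisation ran overnight. Read-out was A570, reference 690 nm; untreated parasites = 100% viability.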

The subject of test [4] is Trypanosoma cruzi. The experiment in a line: Antitrypanosomal activity against Trypanosoma cruzi CL-Brener clone epimastigotes […] measured on […] by Brener method. The following applies: 120 h. Format: functional, organism-based. An outline of the steps: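 CL Brener epimastigotes were grown axenically at 28 °C in BHI-tryptose with 5% FBS. Day-0 inoculum was 1 × 10⁶ cells/mL from a 10-day stationary culture. Drug came from a DMSO stock, with final DMSO ≤0.4%; control had 0.4% DMSO and no drug. A600 was read daily. IC50 was the concentration reducing the day-5 absorbance ratio versus control to 50%.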

Test [5] relates to Trypanosoma cruzi. The experiment in a line: Antitrypanosomal activity against Trypanosoma cruzi SN3 trypomastigotes infected in african green monkey Vero cells assessed as parasite viability at 12.5 uM after 24 hrs by MTT assay. Format: functional.
The subject of test [6] is Trypanosoma cruzi. Put plainly: Antitrypanosomal activity against Trypanosoma cruzi SN3 trypomastigotes infected in african green monkey Vero cells assessed as parasite viability at 6.6 uM after 24 hrs by MTT assay. The class given is functional.
The test system of test [7] is Trypanosoma cruzi. The experiment in a line: Induction of nitro-anion radical production in epimastigotes form of Trypanosoma cruzi Tulahuen microsomes at 2 mM after 25 mins by ESR spectroscopy. Format: functional. Conditions: Microsome.
The test system of test [8] is Trypanosoma cruzi. The experiment in a line: Induction of nitro-anion radical production in epimastigotes form of Trypanosoma cruzi Tulahuen microsomes at 1 mM after 25 mins by ESR spectroscopy. The class given is functional. Conditions: Microsome.
Test [9] relates to Trypanosoma cruzi. Put plainly: Antitrypanosomal activity against Trypanosoma cruzi SN3 trypomastigotes infected in african green monkey Vero cells assessed as parasite viability at 22 uM after 24 hrs by MTT assay. Format: functional. The method, boiled down: as §1

Regarding `O=[N+]([O-])c1ccc2c(c1)c(OCc1ccccc1)nn2CCOCC[N+]1([O-])CCCCC1`, the inhibition of growth at 25 µM in the test with Trypanosoma cruzi [1] amounted to 0%.

For `O=[N+]([O-])c1ccc2c(c1)c(OCc1ccccc1)nn2CCOCCN1CCSCC1`, the inhibition of growth at 25 µM with Trypanosoma cruzi [1] turned out to be 20%.

On to `CN(C)CCOCCn1nc(O)c2cc([N+](=O)[O-])ccc21`, for which the inhibition of growth at 25 µM in the test with Trypanosoma cruzi [1] was 3%.

For `O=[N+]([O-])c1ccc2c(c1)c(O)nn2CCOCCN1CCCCC1`, the inhibition of growth at 25 µM in the test on Trypanosoma cruzi [1] is 9%.

Regarding `O=c1c2cc([N+](=O)[O-])ccc2n2n1CCOCC2`, the inhibition of growth at 25 µM in the test with Trypanosoma cruzi [1] came to 6%.

Consider `CN(C)CCOCCn1nc(OCc2ccccc2)c2cc([N+](=O)[O-])ccc21`, for which, in the test with Trypanosoma cruzi [2], the Activity is 0.56%. In addition, the inhibition of growth at 25 µM in the test with Trypanosoma cruzi [1] was found to be 80%.

In the case of `COc1nn(CCOCCN2CCCCC2)c2ccc([N+](=O)[O-])cc12`, the inhibition of growth at 25 µM in the test with Trypanosoma cruzi [1] was found to be 25%.

`CCCCNCCCCCn1nc(OCc2ccccc2)c2cc([N+](=O)[O-])ccc21`: the Activity in the test on Trypanosoma cruzi [3] is listed as -0.37%. For the same molecule, the concentration for half-maximal inhibition (IC50) in the test on Trypanosoma cruzi [4] was 11 µM. The inhibition of growth at 25 µM in the test on Trypanosoma cruzi [1] amounted to 94%.

As to `CC1CS(=O)(=O)CCN1/N=C/c1ccc([N+](=O)[O-])o1` (configuration not stated) [NIFURTIMOX], in the test on Trypanosoma cruzi [4], the half-inhibitory concentration (IC50) was 3.4 µM. Also, the inhibition of growth at 25 µM in the test with Trypanosoma cruzi [1] was found to be 100%.

`CN(C)CCCCCn1nc(OCc2ccccc2)c2cc([N+](=O)[O-])ccc21`: in the test with Trypanosoma cruzi [5], the Activity was 0.49%. Moreover, the inhibition of growth at 25 µM in the test with Trypanosoma cruzi [1] was 100%.

As to `O=[N+]([O-])c1ccc2c(c1)c(O)nn2CCOCCN1CCSCC1`, the inhibition of growth at 25 µM with Trypanosoma cruzi [1] came to 0%.

Consider `O=c1c2cc([N+](=O)[O-])ccc2n2n1CCCCC2`, for which, in the test with Trypanosoma cruzi [1], the inhibition of growth at 25 µM was determined as 4%.

For `C[N+](C)([O-])CCOCCn1nc(OCc2ccccc2)c2cc([N+](=O)[O-])ccc21`, the inhibition of growth at 25 µM in the test on Trypanosoma cruzi [1] was determined as 6%.

With `CN(C)CCCCCn1nc(OCc2ccccc2)c2ccccc21`, the inhibition of growth at 25 µM with Trypanosoma cruzi [1] came to 18%.

On to `O=[N+]([O-])c1ccc2c(c1)c(OCc1ccccc1)nn2CCOCCN1CCCCC1`, for which, in the test on Trypanosoma cruzi [1], the inhibition of growth at 25 µM worked out at 24%.

For `O=[N+]([O-])c1ccc2c(c1)c(OCc1ccccc1)nn2CCCCCN1CCCCC1`, the Activity in the test with Trypanosoma cruzi [6] came to 0.29%. The inhibition of growth at 25 µM in the test with Trypanosoma cruzi [1] is 100%.

`CCCCNCCCCCn1nc(OC)c2cc([N+](=O)[O-])ccc21`: the outcome in the test on Trypanosoma cruzi [7] and in the test with Trypanosoma cruzi [8] was Active. Also, in the test with Trypanosoma cruzi [9], the Activity was 40.04%. The same molecule returned an IC50 with Trypanosoma cruzi [4] of 22 µM. For the same molecule, the inhibition of growth at 25 µM in the test on Trypanosoma cruzi [1] worked out at 58%.

The term IC50 denotes the concentration that gives 50% inhibition.
